Reference: ChEMBL document CHEMBL4130550, “Antiproliferative Dimeric Aporphinoid Alkaloids from the Roots of Thalictrum cultratum” (J Nat Prod, 2017)
The source made the active and inactive calls. No cut-off for these calls is given here.

How the values were obtained:
[1] = tested on: HL-60; assay: Induction of mitochondrial membrane potential loss in human HL60 cells assessed as collapse of the mitochondrial membrane potential at 0.06 uM after 24 hrs by JC1 staining based flow cytometric method (reference value: 0.58%); format: functional
[2] = tested on: HL-60; assay: Cell cycle arrest in human HL60 cells assessed as accumulation at S phase at 0.06 uM after 24 hrs by propidium iodide staining based flow cytometric method (reference value: 25.75%); format: functional
[3] = tested on: HL-60; assay: Induction of apoptosis in human HL60 cells assessed as live cells at 1.5 uM after 48 hrs by Annexin-V-FITC/propidium iodide staining based flow cytometric method (reference value: 94.19%); format: functional
[4] = tested on: HL-60; assay: Induction of apoptosis in human HL60 cells assessed as early apoptotic cells at 0.06 uM after 24 hrs by Annexin-V-APC/7-AAD staining based flow cytometric method (reference value: 2.26%); format: functional
In short: (§1)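 HL-60 are seeded overnight in six-well plates, then treated in triplicate with 0.06, 0.3 or 1.5 μM, or untreated, for 24 h. Cells are washed in PBS and taken up in annexin V binding buffer. Annexin V-APC is added for 15 min in the dark at 25 °C, and 7-AAD just before flow cytometry. Early apoptosis is annexin V-APC only; late apoptosis is annexin V-APC/7-AAD.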

[5] = tested on: HL-60; assay: Induction of apoptosis in human HL60 cells assessed as necrotic cells at 1.5 uM after 72 hrs by Annexin-V-FITC/propidium iodide staining based flow cytometric method (reference value: 0.47%); format: functional
[6] = tested on: HL-60; assay: Induction of apoptosis in human HL60 cells assessed as live cells at 1.5 uM after 72 hrs by Annexin-V-FITC/propidium iodide staining based flow cytometric method (reference value: 94.19%); format: functional
[7] = tested on: HL-60; assay: Cell cycle arrest in human HL60 cells assessed as accumulation at S phase at 0.3 uM after 24 hrs by propidium iodide staining based flow cytometric method (reference value: 25.75%); format: functional
[8] = tested on: HL-60; assay: Induction of apoptosis in human HL60 cells assessed as live cells at 0.06 uM after 24 hrs by Annexin-V-APC/7-AAD staining based flow cytometric method (reference value: 95.31%); format: functional; in short: as §1
[9] = tested on: HL-60; assay: Induction of apoptosis in human HL60 cells assessed as late apoptotic cells at 0.06 uM after 24 hrs by Annexin-V-APC/7-AAD staining based flow cytometric method (reference value: 1.99%); format: functional; in short: as §1
[10] = tested on: HL-60; assay: Induction of apoptosis in human HL60 cells assessed as late apoptotic cells at 1.5 uM after 24 hrs by Annexin-V-FITC/propidium iodide staining based flow cytometric method (reference value: 2.53%); format: functional
[11] = tested on: HL-60; assay: Cell cycle arrest in human HL60 cells assessed as accumulation at G1 phase at 1.5 uM after 24 hrs by propidium iodide staining based flow cytometric method (reference value: 43.32%); format: functional
[12] = tested on: HL-60; assay: Induction of apoptosis in human HL60 cells assessed as early apoptotic cells at 1.5 uM after 72 hrs by Annexin-V-FITC/propidium iodide staining based flow cytometric method (reference value: 2.8%); format: functional
[13] = tested on: HL-60; assay: Cell cycle arrest in human HL60 cells assessed as accumulation at G1 phase at 0.3 uM after 24 hrs by propidium iodide staining based flow cytometric method (reference value: 43.32%); format: functional
[14] = tested on: HL-60; assay: Induction of apoptosis in human HL60 cells after 24 hrs by Annexin-V-APC/7-AAD staining based flow cytometric method; format: functional, cell-based; in short: as §1
[15] = tested on: HL-60; assay: Induction of mitochondrial membrane potential loss in human HL60 cells assessed as collapse of the mitochondrial membrane potential at 1.5 uM after 24 hrs by JC1 staining based flow cytometric method (reference value: 0.58%); format: functional
[16] = tested on: HL-60; assay: Induction of apoptosis in human HL60 cells assessed as live cells at 0.3 uM after 24 hrs by Annexin-V-APC/7-AAD staining based flow cytometric method (reference value: 95.31%); format: functional; in short: as §1
[17] = tested on: HL-60; assay: Induction of mitochondrial membrane potential loss in human HL60 cells after 24 hrs by JC1 staining based flow cytometric method; format: functional, cell-based
[18] = tested on: HL-60; assay: Induction of apoptosis in human HL60 cells assessed as necrotic cells at 0.3 uM after 24 hrs by Annexin-V-APC/7-AAD staining based flow cytometric method (reference value: 0.44%); format: functional; in short: as §1
[19] = tested on: HL-60; assay: Induction of apoptosis in human HL60 cells assessed as late apoptotic cells at 1.5 uM after 48 hrs by Annexin-V-FITC/propidium iodide staining based flow cytometric method (reference value: 2.53%); format: functional
[20] = tested on: HL-60; assay: Induction of apoptosis in human HL60 cells assessed as necrotic cells at 1.5 uM after 48 hrs by Annexin-V-FITC/propidium iodide staining based flow cytometric method (reference value: 0.47%); format: functional
[21] = tested on: HL-60; assay: Induction of apoptosis in human HL60 cells assessed as early apoptotic cells at 0.3 uM after 24 hrs by Annexin-V-APC/7-AAD staining based flow cytometric method (reference value: 2.26%); format: functional; in short: as §1
[22] = tested on: HL-60; assay: Induction of apoptosis in human HL60 cells assessed as necrotic cells at 0.06 uM after 24 hrs by Annexin-V-APC/7-AAD staining based flow cytometric method (reference value: 0.44%); format: functional; in short: as §1
[23] = tested on: HL-60; assay: Induction of apoptosis in human HL60 cells assessed as necrotic cells at 1.5 uM after 24 hrs by Annexin-V-APC/7-AAD staining based flow cytometric method (reference value: 0.44%); format: functional; in short: as §1
[24] = tested on: HL-60; assay: Cell cycle arrest in human HL60 cells assessed as accumulation at G1 phase at 0.06 uM after 24 hrs by propidium iodide staining based flow cytometric method (reference value: 43.32%); format: functional
[25] = tested on: HL-60; assay: Induction of apoptosis in human HL60 cells assessed as necrotic cells at 1.5 uM after 24 hrs by Annexin-V-FITC/propidium iodide staining based flow cytometric method (reference value: 0.47%); format: functional
[26] = tested on: HL-60; assay: Cell cycle arrest in human HL60 cells assessed as accumulation at G2 phase at 1.5 uM after 24 hrs by propidium iodide staining based flow cytometric method (reference value: 30.93%); format: functional
[27] = tested on: HL-60; assay: Antiproliferative activity against human HL60 cells after 72 hrs by tryphan blue staining based hematocytometric method; format: functional, cell-based; conditions: HL-60, 72 h
In short: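 HL-60 (ATCC) in RPMI-1640 with 10% heat-inactivated FBS, 1 mM glutamine and penicillin/streptomycin, 37 °C, 5% CO2. Cells at 4.5 × 10^4 cells/mL are exposed to a concentration gradient (DMSO stock diluted in absolute EtOH) for 72 h. Trypan blue is added and total cells are counted on a hematocytometer. IC50 is the mean of three parallel experiments. Negative reference is 0.1% DMSO.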

[28] = tested on: HL-60; assay: Induction of morphological changes in human HL60 cells assessed as cell shrinkage at 0.06 to 1.5 uM after 24 hrs by Hoechst 33258 staining based fluorescence microscopic analysis; format: functional
[29] = tested on: HL-60; assay: Induction of apoptosis in human HL60 cells assessed as early apoptotic cells at 1.5 uM after 24 hrs by Annexin-V-APC/7-AAD staining based flow cytometric method (reference value: 2.26%); format: functional; in short: as §1
[30] = tested on: HL-60; assay: Cell cycle arrest in human HL60 cells assessed as accumulation at G2 phase at 0.06 uM after 24 hrs by propidium iodide staining based flow cytometric method (reference value: 30.93%); format: functional

COc1cc2c(c(Oc3ccc(C[C@H]4c5cc(OC)c6c(c5CCN4C)OCO6)cc3)c1OC)C[C@H]1c3c(c(OC)c(OC)c(OC)c3-2)CCN1C
Activity [1]: 24.1%
Activity [2]: 31.66%
Activity [3]: 52.96%
Activity [4]: 8.57%
Activity [5]: 0.79%
Activity [6]: 36.09%
Activity [7]: 42.51%
Activity [8]: 79.49%
Activity [9]: 8.18%
Activity [10]: 8.92%
Activity [11]: 33.02%
Activity [12]: 31.46%
Activity [13]: 36.01%
Activity [14]: Dose-dependent effect
Activity [15]: 59.1%
Activity [16]: 69.73%
Activity [17]: Dose-dependent effect
Activity [18]: 1.2%
Activity [19]: 17.69%
Activity [20]: 0.57%
Activity [21]: 22.76%
Activity [22]: 3.77%
Activity [23]: 7.28%
Activity [24]: 44.01%
Activity [25]: 0.14%
Activity [26]: 18.53%
IC50 [27]: 1080 nM
Activity [28]: Active
Activity [29]: 9%
Activity [30]: 24.33%
